# Sampled rows, rich in hits. Any-hit rate of the full collection: about 2.7%.
# MsrA inh = inhibits bovine methionine sulfoxide reductase A. purified bovine MsrA, absorbance read-out. AID 651718. inhibition, % at 15.5 µM. 0.75% of 360,000 active;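 also: 0% = vehicle wells with enzyme and 100% = reference inhibitor wells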
# NR1D1 modulator = modulators of human Rev-erb alpha DNA binding; 0.79% of 370,000 active; Rev-erbα–FITC-DNA binding, fluorescence polarization, 90 min; P20393; AID 1259318; activity, % at 10 µM;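 active = activity above about 14%, limit read from the data; passing the limit was not always enough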;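 also: 0% = DMSO wells with 35 nM protein and 100% = DMSO wells with 750 nM protein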
# Target sequence (P20393 whole entry, looked up): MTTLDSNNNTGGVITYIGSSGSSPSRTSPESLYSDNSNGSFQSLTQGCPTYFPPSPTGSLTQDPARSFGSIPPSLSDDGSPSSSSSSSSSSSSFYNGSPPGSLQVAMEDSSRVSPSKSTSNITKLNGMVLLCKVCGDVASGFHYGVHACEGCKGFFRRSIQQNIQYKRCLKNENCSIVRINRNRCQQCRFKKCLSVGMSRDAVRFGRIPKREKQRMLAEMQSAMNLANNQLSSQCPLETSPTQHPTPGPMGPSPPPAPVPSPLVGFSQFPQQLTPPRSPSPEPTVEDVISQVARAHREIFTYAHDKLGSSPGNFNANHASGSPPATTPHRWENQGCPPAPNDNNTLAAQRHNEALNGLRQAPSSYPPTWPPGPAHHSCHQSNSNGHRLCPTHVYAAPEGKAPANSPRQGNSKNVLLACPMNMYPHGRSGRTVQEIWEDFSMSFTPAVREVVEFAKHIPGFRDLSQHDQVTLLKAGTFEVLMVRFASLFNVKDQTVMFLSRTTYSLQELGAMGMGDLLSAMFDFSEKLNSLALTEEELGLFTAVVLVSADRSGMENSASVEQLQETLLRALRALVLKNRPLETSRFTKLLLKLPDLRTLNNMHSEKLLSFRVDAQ
# ASAP1 inh = ASAP1 ArfGAP inhibition; AID 624377; inhibition, % at 16.5 µM; Q9ULH1; 0.19% of 360,000 active; ASAP1-stimulated ARF1 GTP hydrolysis, GDP FP detection; in the data active = inhibition above about 25%;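 also: 0% = vehicle with enzyme and substrate and 100% = no enzyme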
# sPLA2-III inh = Blocks human group III sPLA2 activity; Q9NZ20; QFRET BODIPY PC-A2 liposome hydrolysis, fluorescence; inhibition, % at 12.2 µM; 0.56% of 370,000 active;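 active = inhibition above mean plus 3 SD of compounds lying within the high and low control bounds, cut at about 19% in these data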;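 also: 0% = median of test compound wells and 100% = no enzyme DMSO wells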
# ARFGAP1 inhibitor = inhibitors of rat ARFGAP1. Q62848. 0.26% of 360,000 active. AID 651572. inhibition, % at 16.5 µM. Arfgap1-stimulated ARF1 GTP hydrolysis, GDP FP detection;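 active = inhibition above a per-plate limit, mean inhibition of low control wells plus 3 SD, cut at about 25% in these data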;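 also: 0% = DMSO wells with enzyme and 100% = wells lacking Arfgap1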
#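 System: truncated rat Arfgap1 GAP domain / Benchmarks: high control wells lacking Arfgap1, low control full reaction with DMSO / Times: compound-enzyme preincubation 20 min, reaction 120 min, detection 60 min, 25 °C / Repeats: one replicate per compound / Also added: human ARF1(Δ1-17)-GTP substrate / Measured by: Tracer-displacement fluorescence polarization with EDTA stop, 620/688 nm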
# bovine MsrA act = bovine methionine sulfoxide reductase A activation; purified bovine MsrA, absorbance read-out; activation, % at 10.6 µM; 0.3% of 360,000 active; AID 602163; in the data active = activation above about 7.5%;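 also: 0% = vehicle and 100% = reference activator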
# MsrA conf = bovine MsrA inhibition, confirmed. shares compounds with MsrA inh. purified bovine MsrA, absorbance read-out. inhibition, % at 15.5 µM. 41% of 2,300 active;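 also: coupled to thioredoxin reductase with NADPH and selenocystamine and DMSO as substrate; 0% = vehicle only and 100% = full effect of reference inhibitor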
# * hit, by the source's call; . = no result given; ! = a repeat was not active. Rule as the data show it, unless noted: active = inhibition above about 4.5%; inactive = the rest.
SMILES,MsrA inh,NR1D1 modulator,ASAP1 inh,sPLA2-III inh,ARFGAP1 inhibitor,bovine MsrA act,MsrA conf
COc1ccc(/C=N/NC(=O)CCC(=O)Nc2ccc(F)cc2)c(OC)c1,4,2,1,4,-6,-10,.
CCOc1cc(/C=C(/C#N)c2ccc(F)cc2)ccc1OCc1ccc(C(=O)O)o1,6.7*,-11,-12,-37,3,-10,5
CC1CCc2c(sc(NC(=O)c3cccs3)c2C(=O)O)C1 (centres undefined),1,3,5,-8,8,-1,.
C/C(CCC(C)C)=N\Nc1ccc(S(N)(=O)=O)cc1[N+](=O)[O-],10*,4,10,2,6,-13,7.8*
O=C1N=C(N2C=CC(=C3C=CNC=C3)C=C2)/C(=C/N=NC(=O)c2ccccc2)S1,11*,2,8,17,6,-5,11*
CN(C)CCCN1C(=O)c2cccc3c([N+](=O)[O-])ccc(c23)C1=O,18*,-7,7,3,2,-7,10*
COC(=O)CSc1ncccc1-c1nc2ccccc2[nH]1,1,-5,8,-4,-3,-15,.
S=C(Nc1ccccc1)Nc1nc2ccccc2n1CCOc1ccc(Br)cc1,0,2,-8,7,0,-3,.
COC1OC(c2ccccc2)=C(c2ccc(C(N)=O)cc2)c2ccc(F)cc21 (centres undefined),1,-5,4,-4,15,-4,.
NC(=O)c1cc(S(=O)(=O)N2CCN(c3ccc([N+](=O)[O-])cc3)CC2)cs1,7.8*,4,9,-7,6,-2,4.8*
O=S1(=O)c2c(cccc2N2CC[C@@H](O)C2)O[C@H]2CCN1C2,.,-2,.,0,.,.,.
C(=C\c1nc2ccccc2[nH]1)/c1ccccc1,4.7*,1,4,3,5,-9,4
CCN1C(=O)N/C(=C/c2cc(C)n(Cc3ccccc3)c2C)C1=O,4.6*,0,-6,3,-3,-7,.
C/C(=N\Nc1ccc(S(N)(=O)=O)cc1[N+](=O)[O-])c1ccc2c(c1)OCO2,21*,-13,0,0,6,-3,15*
Cn1ccc(C(=O)N/N=C/c2c[nH]c3ccccc23)n1,5.7*,5,-2,3,11,-14,3
CCN(CC)S(=O)(=O)c1cccc(-c2n[nH]c(=S)n2/N=C/c2ccc(OC)cc2)c1,7.7*,5,-6,1,7,-1,4
COC(=O)c1ccc(N2CCN(C)CC2)c(NC(=O)COc2ccc(OC)cc2)c1,2,-1,7,-4,-7,-10,.
COC(CNC(=O)[C@H](Cc1ccccc1)NCC(=O)NC1CCCCC1)OC,.,0,.,8,.,.,.
NS(=O)(=O)c1ccc(N/N=C/c2ccc[nH]2)c([N+](=O)[O-])c1,5.1*,1,7,18,2,-10,5.5*
COc1cccc(/C=N/Nc2nc3ccccc3[nH]2)c1O,5.9*,-4,12,12,-3,-1,5.2*
O=c1[nH]c(CSc2nc(-c3ccccc3)cs2)nc2ccccc12,-1,1,0,-42,-5,-2,.
O=C(OC1C(OC(=O)c2cccnc2)C(OC(=O)c2cccnc2)C(OC(=O)c2cccnc2)C(OC(=O)c2cccnc2)C1OC(=O)c1cccnc1)c1cccnc1 (centres undefined),.,5,.,.,.,.,.
O=[N+]([O-])c1ccc(O)c(C=Nc2cccc3ncccc23)c1,5.2*,-5,7,5,5,-14,3
COc1ccc(N2CC(C(=O)N/N=C/c3cc([N+](=O)[O-])ccc3O)CC2=O)cc1 (centres undefined),5.2*,0,2,0,5,-4,3
Cc1ccc(/C=C(\C#N)C(=O)Nc2c(C)cccc2C)s1,7.1*,0,-6,-10,11,-4,6.1*
SMILES,MsrA inh,NR1D1 modulator,ASAP1 inh,sPLA2-III inh,ARFGAP1 inhibitor,bovine MsrA act,MsrA conf
CCN(C(=O)COC(=O)c1cc([N+](=O)[O-])ccc1N1CCOCC1)c1ccccc1,9.8*,5,-5,5,-10,-1,5.5*
Cn1ccsc1=NC(=O)c1cccc(C#N)c1,5.5*,-2,-10,3,0,-3,1
CC1(C)OC(=O)C(=Cc2ccc(-c3ccc(Cl)c(C(=O)O)c3)o2)C(=O)O1,0,-4,-6,-5,-11,-3,.
CCOC(=O)CC(=O)CSc1nc(-c2ccccc2)cc(-c2ccccc2)c1C#N,0,18,10,-20,9,-4,.
COc1ccc(/C=N/Nc2ccccn2)cc1O,6.1*,3,-2,-3,7,-5,3
CCOc1ccccc1NC(=S)NC(=O)C1CC1,7.4*,3,-5,-2,8,1,7.2*
CCCCCCSC1=C(C#N)C(=O)NC2(CCCCC2)S1,5.2*,-2,14,-94,-12,-9,4
COc1ccc(NC(=O)C2CCC(CNc3c(N4CCCCC4)c(=O)c3=O)CC2)cc1OC (centres undefined),-1,3,3,7,-8,0,.
NC(=O)c1ccc[n+]([C@@H]2O[C@H](COP(=O)([O-])OP(=O)(O)OC[C@H]3O[C@@H](n4cnc5c(N)ncnc54)[C@H](O)[C@@H]3O)[C@@H](O)[C@H]2O)c1,.,-3,.,.,.,.,.
O=C(OCCN1CCCCC1)C1(c2ccccc2)CCCC1,0,-7,-1,-4,-10,-4,.
O=C(/C=C/c1ccco1)Nc1ccccn1,4,-1,-6,4,2,-7,.
COc1cc(/C=C2/C(=O)N(c3ccc([N+](=O)[O-])cc3)N=C2N2CCOCC2)ccc1O,4.7*,10,1,7,18,-3,4.6*
CC(C)C[C@@H]1Cc2[nH]c(=S)[nH]c(=O)c2[C@H](CCc2ccccc2)O1,1,5,17,10,-6,-7,.
O=C(NC(=S)NCCCN1CCOCC1)c1cccc2ccccc12,9.4*,4,9,10,11,-9,3
C[C@@H]1COc2cc(Br)ccc2S(=O)(=O)N1Cc1cn(Cc2ccc(Cl)cc2)nn1,.,-2,.,1,.,.,.
O=C(O)c1ccc(-c2nc3ccccc3s2)o1,5.2*,4,-10,0,-6,-4,4
CC(O)CNc1cc(N)c([N+](=O)[O-])cc1[N+](=O)[O-] (centres undefined),5.2*,4,-5,7,-7,-18,6.2*
O=C(N/N=C\c1ccc[nH]1)c1cncc(Br)c1,5.1*,1,-3,1,-1,-1,4.6*
CC1(CNC(=O)C(=O)NCC2(C)CO2)CO1 (centres undefined),0,-3,10,0,3,-3,.
CC(Cc1ccccc1)=NNc1ccc([N+](=O)[O-])cc1[N+](=O)[O-],-1,-6,2,3,3,-1,.
COC(=O)C1CN(C2CCCC2)CCS(=O)(=O)N1Cc1ccc(OC)cc1 (centres undefined),.,4,.,-2,.,.,.
CCOC(=O)C1(C)CCN1C(=O)c1cccc2ccccc12 (centres undefined),1,-7,2,3,-3,3,.
C=CCN1C(c2ccccc2)=CS/C1=C(\C#N)c1nnc2n1CCCCC2,4.8*,-4,4,4,10,-6,3
